Calls of active or inactive are those of the source.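 How the source made its calls: active means inhibition of at least 50%, averaged over three replicate wells; inactive means inhibition below 50%.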
System: HCV core protein (core106) dimerization, Hepatitis C virus
Experiment: disruption of HCV core self-association – biochemical, AlphaScreen luminescence, single dose 15 µM, powder samples, late-stage follow-up (AID 651576)
Settings: AlphaScreen GST/Flag-core106 dimerization, at 15 µM, stronger effect = higher value
Method in brief: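 Material: HCV core106 dimerization between GST-tagged and Flag-tagged core106 proteins / Amount: each tagged core106 protein at 150 nM / Buffer or medium: HEPES pH 7.5 with DTT and CHAPS / Incubation: protein preincubation 1 h at room temperature, 1 h per bead step / Detection: AlphaScreen luminescence / Controls: protein-only wells as 0% inhibition reference / Repeats: triplicate wells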

| Compound | inhibition |
| --- | --- |
| Cc1ccc(Cc2c(C)nc3nc(SCC(=O)NCCN4CCN(C(=O)c5ccc(F)cc5)CC4)nn3c2C)cc1 | < 50% (inactive) |
| Cc1ccc(Cc2c(C)nc3nc(SCC(=O)N4CCN(C)CC4)nn3c2C)cc1 | 37% (inactive) |
| Cc1ccc(Cc2c(C)nc3nc(SCC(=O)NCc4ccc(CNC(=O)CSc5nc6nc(C)c(Cc7ccc(C)cc7)c(C)n6n5)cc4)nn3c2C)cc1 | 89% |
| Cc1ccc(Cc2c(C)nc3nc(SCC(=O)NC4CCCC(NC(=O)CSc5nc6nc(C)c(Cc7ccc(C)cc7)c(C)n6n5)C4)nn3c2C)cc1 (stereo unspecified) | 98% |
| Cc1ccc(Cc2c(C)nc3nc(SCC(=O)NCCN4CCOCC4)nn3c2C)cc1 | 60% |
| Cc1ccc(Cc2c(C)nc3nc(SCC(=O)NC4CCC(NC(=O)CSc5nc6nc(C)c(Cc7ccc(C)cc7)c(C)n6n5)CC4)nn3c2C)cc1 (stereo unspecified) | 92% |
| Cc1ccc(Cc2c(C)nc3nc(SCC(=O)N4CCN(C(=O)CSc5nc6nc(C)c(Cc7ccc(C)cc7)c(C)n6n5)CC4)nn3c2C)cc1 | 87% |
| Cc1ccc(Cc2c(C)nc3nc(SCC(=O)NCCN4CCCN(C(=O)c5ccc(F)cc5)CC4)nn3c2C)cc1 | < 50% (inactive) |
| Cc1ccc(Cc2c(C)nc3nc(SCC(=O)NC4CCCCCCC4)nn3c2C)cc1 | 59% |
| Cc1nc2nc(SCC(=O)NCCN3CCOCC3)nn2c(C)c1Cc1ccncc1 | -11% (inactive) |
| Cc1nc2nc(SCC(=O)NCCC3=CCCCC3)nn2c(C)c1Cc1ccc(Cl)cc1 | 30% (inactive) |
| Cc1ccc(Cc2c(C)nc3nc(SCC(=O)NCCN4CCN(C(=O)OC(C)(C)C)CC4)nn3c2C)cc1 | 51% |
| Cc1ccc(Cc2c(C)nc3nc(SCC(=O)N4CCN(CCc5ccccc5)CC4)nn3c2C)cc1 | 41% (inactive) |
| Cc1ccc(Cc2c(C)nc3nc(SCC(=O)NCC[N+]4(C)CCOCC4)nn3c2C)cc1 | 46% (inactive) |
| Cc1ccc(Cc2c(C)nc3nc(SCC(=O)NCCN4CCN(S(=O)(=O)c5ccccc5)CC4)nn3c2C)cc1 | 62% |
| Cc1ccc(Cc2c(C)nc3nc(SCC(=O)N4CCN(Cc5ccc(F)cc5)CC4)nn3c2C)cc1 | 10% (inactive) |
| Cc1ccc(Cc2c(C)nc3nc(SCC(=O)NCCN4CCCN(S(=O)(=O)c5ccc(C)cc5)CC4)nn3c2C)cc1 | 79% |
| Cc1ccc(Cc2c(C)nc3nc(SCC(=O)NCCCCCNC(=O)CSc4nc5nc(C)c(Cc6ccc(C)cc6)c(C)n5n4)nn3c2C)cc1 | 78% |
| Cc1nc2nc(SCC(=O)NCCCNC(=O)CSc3nc4nc(C)c(Cc5ccncc5)c(C)n4n3)nn2c(C)c1Cc1ccncc1 | < 50% (inactive) |

| Compound | inhibition |
| --- | --- |
| Cc1ccc(Cc2c(C)nc3nc(SCC(=O)NCCN4CCN(S(=O)(=O)c5ccc(C)cc5)CC4)nn3c2C)cc1 | < 50% (inactive) |
| Cc1ccc(Cc2c(C)nc3nc(SCC(=O)N4CCN(Cc5ccc(Br)cc5)CC4)nn3c2C)cc1 | 43% (inactive) |
| Cc1ccc(Cc2c(C)nc3nc(SCC(=O)NCCCN4CCCCCC4)nn3c2C)cc1 | 16% (inactive) |
| Cc1ccc(Cc2c(C)nc3nc(SCC(=O)NC4CCN(C(=O)CSc5nc6nc(C)c(Cc7ccc(C)cc7)c(C)n6n5)CC4)nn3c2C)cc1 | 80% |
| Cc1ccc(Cc2c(C)nc3nc(SCC(=O)NCCC4CCOCC4)nn3c2C)cc1 | < 50% (inactive) |
| C#CCN1CCN(CCNC(=O)CSc2nc3nc(C)c(Cc4ccc(C)cc4)c(C)n3n2)CC1 | < 50% (inactive) |
| Cc1nc2nc(SCC(=O)N(C)CCN3CCOCC3)nn2c(C)c1Cc1ccc(Br)cc1 | 12% (inactive) |
| Cc1ccc(Cc2c(C)nc3nc(SCC(=O)NCCN4CCCN(C(=O)OC(C)(C)C)CC4)nn3c2C)cc1 | < 50% (inactive) |
| Cc1cccc(Cc2c(C)nc3nc(SCC(=O)N4CCCCCC4)nn3c2C)c1 | 71% |
| Cc1ccc(Cc2c(C)nc3nc(SCc4ccc(Cl)cc4)nn3c2C)cc1 | 52% |
| Cc1ccc(Cc2c(C)nc3nc(SCC(=O)NCCN4CCN(CCc5ccccc5)CC4)nn3c2C)cc1 | 65% |
| Cc1ccc(Cc2c(C)nc3nc(SCC(=O)NCCN4CCN(Cc5ccc(F)cc5)CC4)nn3c2C)cc1 | 66% |
| Cc1ccc(Cc2c(C)nc3nc(SCC(=O)Nc4ccccc4NC(=O)CSc4nc5nc(C)c(Cc6ccc(C)cc6)c(C)n5n4)nn3c2C)cc1 | 80% |
| CCCN1CCN(CCNC(=O)CSc2nc3nc(C)c(Cc4ccc(C)cc4)c(C)n3n2)CC1 | < 50% (inactive) |
| Cc1ccc(Cc2c(C)nc3nc(SCC(=O)NCC4CCN(C(=O)CSc5nc6nc(C)c(Cc7ccc(C)cc7)c(C)n6n5)CC4)nn3c2C)cc1 | 89% |
| Cc1ccc(Cc2c(C)nc3nc(SCC(=O)NCCCNC(=O)CSc4nc5nc(C)c(Cc6ccc(C)cc6)c(C)n5n4)nn3c2C)cc1 | 96% |
| Cc1ccc(Cc2c(C)nc3nc(SCC(=O)NCCN4CCCCC4)nn3c2C)cc1 | 56% |
| Cc1ccc(Cc2c(C)nc3nc(SCC(=O)NCCC(C)C)nn3c2C)cc1 | 43% (inactive) |
| Cc1ccc(Cc2c(CCc3ccccc3)nc3nc(SCC(=O)NCCN4CCOCC4)nn3c2C)cc1 | 44% (inactive) |

| Compound | inhibition |
| --- | --- |
| Cc1ccc(Cc2c(C)nc3nc(SCC(=O)NCCCCCCNC(=O)CSc4nc5nc(C)c(Cc6ccc(C)cc6)c(C)n5n4)nn3c2C)cc1 | 88% |
| Cc1ccc(Cc2c(C)nc3nc(SCC(=O)N4CCCN(C(=O)CSc5nc6nc(C)c(Cc7ccc(C)cc7)c(C)n6n5)CC4)nn3c2C)cc1 | 90% |
| Cc1ccc(Cc2c(C)nc3nc(SCC(=O)NCCN(C)C)nn3c2C)cc1 | < 50% (inactive) |
| Cc1ccc(Cc2c(C)nc3nc(SCC(=O)NCCN4CCN(C(=O)C(C)C)CC4)nn3c2C)cc1 | < 50% (inactive) |
| Cc1ccc(Cc2c(C)nc3nc(SCC(=O)N4CCN(Cc5ccc(C)cc5)CC4)nn3c2C)cc1 | 14% (inactive) |
| Cc1ccc(Cc2c(C)nc3nc(SCC(=O)N(C)C)nn3c2C)cc1 | 51% |
| Cc1ccc(Cc2c(C)nc3nc(SCC(=O)N4CCCC4)nn3c2C)cc1 | 87% |
| Cc1ccc(Cc2c(C)nc3nc(SCC(=O)NCCN4CCSCC4)nn3c2C)cc1 | 79% |
| Cc1nc2nc(SCC(=O)N3CCN(C(=O)CSc4nc5nc(C)c(Cc6ccc(Br)cc6)c(C)n5n4)CC3)nn2c(C)c1Cc1ccc(Br)cc1 | 25% (inactive) |
| Cc1ccc(Cc2c(C)nc3nc(SCC(=O)NCCN4CCN(C(=O)c5ccccc5)CC4)nn3c2C)cc1 | < 50% (inactive) |
| CCCNC(=O)CSc1nc2nc(C)c(Cc3cccc(C)c3)c(C)n2n1 | 33% (inactive) |
| Cc1cccc(Cc2c(C)nc3nc(SCC(=O)NCC(C)NC(=O)CSc4nc5nc(C)c(Cc6cccc(C)c6)c(C)n5n4)nn3c2C)c1 (stereo unspecified) | 67% |
| Cc1ccc(Cc2c(C)nc3nc(SCC(=O)N4CCOCC4)nn3c2C)cc1 | 13% (inactive) |
| C=CCN1CCN(CCNC(=O)CSc2nc3nc(C)c(Cc4ccc(C)cc4)c(C)n3n2)CC1 | < 50% (inactive) |
| Cc1ccc(Cc2c(C)nc3nc(SCC(=O)NCCc4ccccc4)nn3c2C)cc1 | 40% (inactive) |
| Cc1ccc(Cc2c(C)nc3nc(SCC(=O)N[C@H]4CCCN(C(=O)CSc5nc6nc(C)c(Cc7ccc(C)cc7)c(C)n6n5)C4)nn3c2C)cc1 | 85% |
| Cc1ccc(Cc2c(C)nc3nc(SCC(=O)NCC4CCCCN4C(=O)CSc4nc5nc(C)c(Cc6ccc(C)cc6)c(C)n5n4)nn3c2C)cc1 (stereo unspecified) | 93% |
| Cc1ccc(Cc2c(C)nc3nc(SCC(=O)NCCN4CCN(Cc5ccc(Cl)cc5)CC4)nn3c2C)cc1 | 87% |
